Assay [1] deals with Mycolicibacterium smegmatis. Briefly: Antibacterial activity against Mycobacterium smegmatis NBRC 3207 at 1 ug/disc incubated at 37 degC for 2 days by paper disc method. It is filed as functional. Put shortly: (§1)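 M. smegmatis NBRC 3207 kept as 20% glycerol stock at -80°C. Grown in Middlebrook 7H9 with 0.05% polysorbate 80, 0.5% glycerol and 10% OADC at 37°C for 2 days, then adjusted to 1.0×10^8 CFU/mL and spread on the same medium with 1.5% agar. Sample in CH3OH dried onto 6 mm discs, plated at 37°C for 2 days, inhibition zone read (mm). Controls: streptomycin sulfate 5 µg/disc, CH3OH.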

Assay [2] concerns Mycolicibacterium smegmatis. Put plainly: Antibacterial activity against Mycobacterium smegmatis NBRC 3207 at 5 ug/disc incubated at 37 degC for 2 days by paper disc method. It is filed as functional. Particulars: for zone of inhibition at 5 µg/disc: NBRC 3207, 48 h, read-out: IZ. Put shortly: as §1
Assay [3] concerns Mycolicibacterium smegmatis. Briefly: Antibacterial activity against Mycobacterium smegmatis NBRC 3207 at 10 ug/disc incubated at 37 degC for 2 days by paper disc method. Type of assay: functional. The note with it: NBRC 3207, 48 h, read-out: IZ. Put shortly:
as §1

The subject of assay [4] is Mycolicibacterium smegmatis. Put plainly: Antibacterial activity against Mycobacterium smegmatis NBRC 3207 incubated at 37 degC for 2 days by paper disc method. It is filed as functional. The gist of the method: as §1
In assay [5] the target is Dual specificity protein phosphatase 3 (Homo sapiens) (UniProt P51452). Put plainly: Inhibition of VHR (unknown origin) at 17 uM pre-incubated for 10 mins before pNPP substrate addition and measured after 30 mins. The gist of the method: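 Enzyme at 1.0 µg/mL stock, in 50 mM citrate buffer pH 6.0 with 0.1 M NaCl, 1 mM DTT and 1 mM EDTA. Sample in methanol preincubated 10 min at 37°C. pNPP (4.0 mM stock) then added, 30 min at 37°C, stopped with NaOH. Absorbance read at 405 nm. % inhibition from blank- and no-sample-control-corrected readings. Three duplicate experiments. Oleanolic acid positive control.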

Assay [6] shares this target. Put plainly: Inhibition of VHR (unknown origin) at 18 uM pre-incubated for 10 mins before pNPP substrate addition and measured after 30 mins. Put shortly: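 VHR (1.0 µg/mL stock) in 50 mM citrate buffer pH 6.0 with 0.1 M NaCl, 1 mM DTT and 1 mM EDTA. Sample in CH3OH added, preincubated 10 min at 37°C. pNPP added (4.0 mM stock), 30 min at 37°C, stopped with NaOH, A405 read. % inhibition computed against enzyme-free blank and sample-free control. Three duplicate experiments. Oleanolic acid as positive control.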

Each structure is given as a SMILES string. Structures can show the parent of a compound that is named as a salt. Active and inactive are the calls of the source. No cut-off for these calls is given here.

Dual specificity protein phosphatase 3 (Homo sapiens), sequence (P51452 whole entry, looked up): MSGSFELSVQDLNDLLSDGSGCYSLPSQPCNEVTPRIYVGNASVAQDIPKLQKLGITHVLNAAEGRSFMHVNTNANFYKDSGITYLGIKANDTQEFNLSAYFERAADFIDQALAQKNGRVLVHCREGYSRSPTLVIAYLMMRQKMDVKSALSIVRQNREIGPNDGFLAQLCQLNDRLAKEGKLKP

The inhibition is the percentage by which the read-out fell short of the control. A higher inhibition goes with a strong effect. As to `c1cc2c[n+](c1)CCCCCCCCCCCCCCCc1ccc[n+](c1)CCCCCCCCCCCCCC2`, the “inhibition zone (IZ)” value in assay [1] is “inactive”. Besides, in assay [2], the zone of inhibition at 5 µg/disc came out at 9 mm. Also, the zone of inhibition at 10 µg/disc in assay [3] is 13 mm. Also, in assay [4], the “growth inhibition (GI)” value is “Dose-dependent effect”. This compound had an inhibition in assay [5] of 28%.
On to `C1=C/CC[n+]2cccc(c2)CCCCCCCCCCCCCC[n+]2cccc(c2)CCCCCCCCCC/1`, for which the “inhibition zone (IZ)” value in assay [1] is “inactive”. Also, the zone of inhibition at 5 µg/disc in assay [2] came to 7 mm. For the same compound, in assay [3], the zone of inhibition at 10 µg/disc came out at 10 mm. In addition, the “growth inhibition (GI)” value in assay [4] was “Dose-dependent effect”.
On to `c1cc2c[n+](c1)CCCCCCCCCCCCCc1ccc[n+](c1)CCCCCCCCCCCCC2`, for which the “inhibition zone (IZ)” value in assay [1] and in assay [2] was “inactive” each time. Besides, in assay [3], the zone of inhibition at 10 µg/disc was 8 mm. Further, the “growth inhibition (GI)” value in assay [4] is “Dose-dependent effect”.
For `C1=C/CC[n+]2cccc(c2)CCCCCCCCCCCC[n+]2cccc(c2)CCCCCCCCCC/1`, the “inhibition zone (IZ)” value in assay [1] was “inactive”. For the same compound, the zone of inhibition at 5 µg/disc in assay [2] turned out to be 10 mm. Moreover, the zone of inhibition at 10 µg/disc in assay [3] was determined as 17 mm. In addition, the “growth inhibition (GI)” value in assay [4] was “Dose-dependent effect”.
The matching figures for `c1cc2c[n+](c1)CCCCCCCCCCCCc1ccc[n+](c1)CCCCCCCCCCCC2` [CYCLOSTELLETAMINES A]: “inactive”, 9 mm, 14 mm and “Dose-dependent effect”.
As for `c1cc2c[n+](c1)CCCCCCCCCCCCCc1ccc[n+](c1)CCCCCCCCCCCC2` [CYCLOSTELLETAMINES B], the “inhibition zone (IZ)” value in assay [1] and in assay [2] was “inactive” throughout. In addition, the zone of inhibition at 10 µg/disc in assay [3] stood at 8 mm. Besides, in assay [4], the “growth inhibition (GI)” value was “Dose-dependent effect”.
As for `c1cc2c[n+](c1)CCCCCCCCCCCCCCc1ccc[n+](c1)CCCCCCCCCCCCC2` [CYCLOSTELLETAMINES E], in assay [1], the “inhibition zone (IZ)” value is “inactive”. The zone of inhibition at 5 µg/disc in assay [2] was found to be 7 mm. Besides, the zone of inhibition at 10 µg/disc in assay [3] is 12 mm. For the same compound, the “growth inhibition (GI)” value in assay [4] is “Dose-dependent effect”.
As to `c1cc2c[n+](c1)CCCCCCCCCCCCCCc1ccc[n+](c1)CCCCCCCCCCCCCC2` [CYCLOSTELLETAMINES F], the “inhibition zone (IZ)” value in assay [1] was “inactive”. For the same compound, in assay [2], the zone of inhibition at 5 µg/disc was 8 mm. For the same compound, the zone of inhibition at 10 µg/disc in assay [3] turned out to be 12 mm. For the same compound, in assay [4], the “growth inhibition (GI)” value is “Dose-dependent effect”. In addition, the inhibition in assay [6] came out at 38%.
As for `CN[C@@H]1[C@H](O[C@H]2[C@H](O[C@H]3[C@H](O)[C@@H](O)[C@H](N=C(N)N)[C@@H](O)[C@@H]3N=C(N)N)O[C@@H](C)[C@]2(O)C=O)O[C@@H](CO)[C@H](O)[C@H]1O` [STREPTOMYCIN SULFATE], the zone of inhibition at 1 µg/disc in assay [1] (NBRC 3207, 48 h, read-out: IZ) is 20 mm. The zone of inhibition at 5 µg/disc in assay [2] was 35 mm.

Source of the values: ChEMBL document CHEMBL4033737, “Anti-mycobacterial alkaloids, cyclic 3-alkyl pyridinium dimers, from the Indonesian marine sponge Haliclona sp” (2017).
